# Columns and labels:
# [1] = Cytotoxicity index, IC50 for J774.1 macrophages over IC50 for Leishmania major promastigotes; conditions: mouse; for selectivity ratio: J774.1 macrophages, read-out: Ratio IC50
# Outline: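 Index is J774.1 IC50 divided by promastigote IC50, with both assays run in parallel. Promastigotes were incubated 24 h at 26°C with rising concentrations, and J774.1 cells 24 h at 37°C. Alamar Blue was then added. OD at 540/630 nm was read, and IC50 was interpolated linearly from the 48 h readings, with drug-free wells set as 100% growth.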
# NIH3T3 = test: Cytotoxicity against mouse embryo NIH3T3 cells by Alamar blue method; type: cell-based
# Outline: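 NIH 3T3 fibroblasts were grown on gelatin and suspended at 2 × 10^6 cells/ml in DMEM. They were exposed to rising compound concentrations for 24 h at 37°C in 5% CO2, then Alamar Blue was added. IC50 was derived by linear interpolation of the 48 h OD. Duplicate wells per concentration; at least two experiments.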
# Mus musculus [2] = species: Mus musculus; test: Cytotoxicity against J774.1 macrophages after 48 hrs; conditions: J774.1, 48 h
# Outline: (§1)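 J774.1 cells, BALB/c peritoneal exudate cells (erythrocytes lysed in 10 mM NH4Cl), or BMDC (day-10 nonadherent cells from GM-CSF 200 U/ml cultures) were plated at 2 × 10^6 cells/ml in complete RPMI without phenol red. Cells were exposed to increasing concentrations for 24 h at 37°C in 5% CO2, then Alamar Blue was added. IC50 was taken by linear interpolation from the 48 h OD. Duplicate wells, at least two experiments.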
# Leishmania major = test: Cytotoxicity against cloned virulent Leishmania major promastigotes MHOM/IL/81/FE/BN1 after 48 hrs; type: organism-based
# Outline: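 L. major promastigotes grown on blood agar at 26°C, 5% CO2, then washed in PBS and suspended at 1 × 10^8 cells/ml in complete Click RPMI 1640 (10% FCS, glutamine, HEPES pH 7.2, antibiotics, 2-mercaptoethanol), no phenol red. Exposed to increasing compound concentrations 24 h at 26°C, then Alamar Blue added. OD read 540/630 nm; 48 h OD versus untreated (100% growth) gave IC50 by linear interpolation. Duplicate wells, ≥2 experiments; DMSO ≤1% final.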
# [3] = Cytotoxicity against BALB/c mouse bone-marrow derived dendritic cells by Alamar blue method; type: cell-based; conditions: Dendritic cell; outline: as §1
# Mus musculus [4] = species: Mus musculus; test: Cytotoxicity against BALB/c mouse peritoneal macrophages by Alamar blue method; type: functional; outline: as §1
SMILES,selectivity ratio [1],IC50 (NIH3T3) [µM],IC50 (Mus musculus [2]) [µM],IC50 (Leishmania major) [µM],IC50 [3] [µM],IC50 (Mus musculus [4]) [µM],Ratio IC50 [1]
COc1cc2c(c(OC)c1)C(C)=[N+](c1ccc3cc(C)cc(OC)c3c1O)[C@@H](C)C2 [ANCISTROCLADINIUM B],9.04,10.6,11.2,1.24,20.1,16.9,–
COc1cc(OC)c(-c2ccc(OC)c3c(OC)cc(C)cc23)c2c1C(C)=N[C@@H](C)C2 [ANCISTROEALAINE A],–,–,> 100,> 100,–,–,–
COc1cc(OC)c2c(C)[n+](-c3cccc4ccccc34)c(C)cc2c1.[O-][Cl+3]([O-])([O-])[O-],3.48,15,10.2,2.91,27.4,15.5,–
COc1cc(C)c(-c2ccc3cc(C)nc(C)c3c2O)c2cccc(O)c12 [ENT-DIONCOPHYLLEINE A],–,–,–,32.3,–,–,–
COc1cc(OC)c2c(C)[n+](-c3ccccc3)c(C)cc2c1.[Cl-],–,–,43.7,47,–,–,< 1
COc1cccc2c(-c3ccc4c(c3O)[C@@H](C)N[C@H](C)C4)c(C)cc(OC)c12 [DIONCOPHYLLINE A],–,–,–,47,–,–,–
COc1cc(C)c(-c2ccc(O)c3c2C[C@@H](C)N[C@@H]3C)c2cccc(O)c12 [DIONCOPHYLLINE C],< 1,–,32.8,36.5,–,–,–
COc1cc2c(c(OC)c1-c1c(C)cc3cccc(OC)c3c1O)C(C)=N[C@@H](C)C2 [ANCISTROCLADIDINE],–,–,> 100,> 100,–,–,–
COc1c2c(cc(O)c1-c1c(C)cc3cccc(OC)c3c1O)C[C@H](C)N=C2C [ANCISTROHEYNINE B],< 1,–,29.9,33,–,–,–
COc1cc2c(c(OC)c1)C(C)=[N+](c1ccc(OC)c3c(OC)cc(C)cc13)[C@@H](C)C2 [ANCISANCISTROCLADINIUM A],6.48,–,31.8,4.9,36,41.7,–
COc1ccc(-c2ccc3cc(C)nc(C)c3c2O)c2cc(C)cc(OC)c12 [DIONCOPHYLLEINE D],–,–,> 100,> 100,–,–,–
COc1cc(CO)c(-c2ccc3c(c2O)[C@@H](C)N[C@H](C)C3)c2cccc(O)c12 [DIONCOPELTINE A],–,–,> 100,> 100,–,–,–
COc1cc(OC)c2c(C)[n+](-c3ccccc3)c(C)cc2c1.[O-][Cl+3]([O-])([O-])[O-],1.47,–,39.2,26.6,–,–,–

# — ChEMBL document CHEMBL1142164, “Activities of naphthylisoquinoline alkaloids and synthetic analogs against Leishmania major” (Antimicrob Agents Chemother, 2007)
